# Reference: ChEMBL document CHEMBL1121429, “Soft drugs. 1. Labile quaternary ammonium salts as soft antimicrobials” (J Med Chem, 1980)
# What was measured:
# [1] = tested on: Salmonella typhimurium; experiment: Minimum inhibitory concentration of salt was tested against Salmonella Typhimurium […] at 0.1 M NaH2PO4 adjusted to pH 7.0; assay type: functional; conditions: Salmonella enterica
# [2] = Toxicity of the salt was tested on white swiss male mice after intraperitoneal administration; assay type: organism-based; conditions: mouse, in vivo, ip
# How it was run: (§1)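 Male White Swiss mice (MCR-ICR), 20-23 g, 10-20 per dose. Salt given in isotonic NaCl, pH 7.0 (adjusted with sodium bicarbonate). LD50 with confidence limits was calculated by Litchfield–Wilcoxon.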
# [3] = Toxicity of the salt was tested on white swiss male mice after intravenous administration; assay type: organism-based; conditions: mouse, in vivo; how it was run: as §1
# [4] = Toxicity of the salt was tested on white swiss male mice after oral administration; assay type: organism-based; conditions: mouse, in vivo
# How it was run: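 Male White Swiss mice (MCR-ICR), 20-23 g, 10-20 per dose, dosed orally. At higher doses the salt was given in 0.8% NaCl brought to pH 5.84 with sodium bicarbonate. LD50 was calculated by Litchfield–Wilcoxon.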
# [5] = tested on: Pseudomonas aeruginosa; experiment: Sterilization time for contact germicidal efficiency (CGE) of salt was tested against at Pseudomonas aeruginosa at pH 7.0, concentration 1042.1 ppm; assay type: functional
# How it was run: (§2)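 Test solutions of the quaternary salt in buffer stood 30 min at room temperature. 0.2 mL of overnight broth culture was added to 5 mL of solution. Inocula: S. aureus ATCC 6538 6-8 × 10^6 cfu/mL, P. aeruginosa ATCC 9027 12-13 × 10^6/mL, S. pyogenes ATCC 19615 5 × 10^6 cfu/mL. At 0.5-30 min intervals a loop was subcultured into nutrient broth and incubated 7 days at 37 °C. Sterilization time is the first interval giving no growth.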
# [6] = tested on: Staphylococcus aureus; experiment: Sterilization time for contact germicidal efficiency (CGE) of salt was tested against Staphylococcus aureus at pH 7.0, concentration 1042.1 ppm; assay type: functional; how it was run: as §2
# [7] = tested on: Streptococcus pyogenes; experiment: Sterilization time for contact germicidal efficiency (CGE) of salt was tested against at Streptococcus pyogenes at pH 7.0, concentration 1042.1 ppm; assay type: functional
# How it was run: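 Streptococcus pyogenes ATCC 19615 overnight culture, 5 × 10^6 cfu/mL; 0.2 mL into 5 mL test solution of salt in buffer, left 30 min at room temperature beforehand. At timed intervals (0.5 to 30 min), a 3-mm loop was transferred to sterile nutrient broth and incubated at 37 °C for 7 days. Sterilization time is the shortest interval without growth; buffer-only and viability controls were run.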
# [8] = tested on: Staphylococcus aureus; experiment: Sterilization time for contact germicidal efficiency (CGE) of salt was tested against Staphylococcus aureus at pH 7.0, concentration 1038.7 ppm; assay type: functional
# [9] = tested on: Streptococcus pyogenes; experiment: Sterilization time for contact germicidal efficiency (CGE) of salt was tested against at Streptococcus pyogenes at pH 7.0, concentration 1039 ppm; assay type: functional
# [10] = tested on: Staphylococcus aureus; experiment: Sterilization time for contact germicidal efficiency (CGE) of salt was tested against at Staphylococcus aureus at pH 8.0, concentration 1018 ppm; assay type: functional
# [11] = tested on: Pseudomonas aeruginosa; experiment: Sterilization time for contact germicidal efficiency (CGE) of salt was tested against at Pseudomonas aeruginosa at pH 6.0, concentration 1018 ppm; assay type: functional
# [12] = tested on: Streptococcus pyogenes; experiment: Sterilization time for contact germicidal efficiency (CGE) of salt was tested against at Streptococcus pyogenes at pH 8.0, concentration 1018 ppm; assay type: functional
# [13] = tested on: Streptococcus pyogenes; experiment: Sterilization time for contact germicidal efficiency (CGE) of salt was tested against at Streptococcus pyogenes at pH 7.0, concentration 1038.7 ppm; assay type: functional
# [14] = tested on: Pseudomonas aeruginosa; experiment: Sterilization time for contact germicidal efficiency (CGE) of salt was tested against at Pseudomonas aeruginosa at pH 7.0, concentration 1038.7 ppm; assay type: functional
# [15] = tested on: Staphylococcus aureus; experiment: Sterilization time for contact germicidal efficiency (CGE) of salt was tested against at Staphylococcus aureus at pH 6.0, concentration 1018 ppm; assay type: functional
# [16] = tested on: Staphylococcus aureus; experiment: Sterilization time for contact germicidal efficiency (CGE) of salt was tested against at Staphylococcus aureus at pH 7.0, concentration 1039 ppm; assay type: functional
# [17] = tested on: Pseudomonas aeruginosa; experiment: Sterilization time for contact germicidal efficiency (CGE) of salt was tested against at Pseudomonas aeruginosa at pH 7.0, concentration 1039 ppm; assay type: functional
# [18] = tested on: Streptococcus pyogenes; experiment: Sterilization time for contact germicidal efficiency (CGE) of salt was tested against at Streptococcus pyogenes at pH 7.0, concentration 936.0 ppm; assay type: functional
# [19] = tested on: Pseudomonas aeruginosa; experiment: Sterilization time for contact germicidal efficiency (CGE) of salt was tested against at Pseudomonas aeruginosa at pH 7.0, concentration 936.0 ppm; assay type: functional
# [20] = tested on: Pseudomonas aeruginosa; experiment: Sterilization time for contact germicidal efficiency (CGE) of salt was tested against at Pseudomonas aeruginosa at pH 8.0, concentration 1018 ppm; assay type: functional
# [21] = tested on: Streptococcus pyogenes; experiment: Sterilization time for contact germicidal efficiency (CGE) of salt was tested against at Streptococcus pyogenes at pH 6.0, concentration 1018 ppm; assay type: functional
# [22] = tested on: Staphylococcus aureus; experiment: Sterilization time for contact germicidal efficiency (CGE) of salt was tested against Staphylococcus aureus at pH 7.0, concentration 936.0 ppm; assay type: functional
# [23] = tested on: Pseudomonas aeruginosa; experiment: Minimum inhibitory concentration of salt was tested against Pseudomonas aeruginosa at 0.1 M NaH2PO4 adjusted to pH 7.0; assay type: functional
# [24] = tested on: Streptococcus pyogenes; experiment: Minimum inhibitory concentration of salt was tested against Streptococcus pyogenes aureus at 0.1 M NaH2PO4 adjusted to pH 7.0; assay type: functional
# [25] = tested on: Bacillus subtilis; experiment: Minimum inhibitory concentration of salt was tested against Bacillus subtilis at 0.1 M NaH2PO4 adjusted to pH 7.0; assay type: functional
# [26] = tested on: Staphylococcus aureus; experiment: Minimum inhibitory concentration of salt was tested against Staphylococcus aureus aureus at 0.1 M NaH2PO4 adjusted to pH 7.0; assay type: functional
# How it was run: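 Bacteria grown 18-20 h at 37 °C in tryptose phosphate broth, adjusted to OD650 0.01, then diluted into double-strength medium to about 2 × 10^5 viable organisms/mL. Compound in 0.1 M NaH2PO4 pH 7.0 was serially twofold diluted into sterile water and added 1:1 to the cultures. MIC read after 18-20 h at 37 °C, with viability, sterility and buffer controls.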
compound,measurement,setting,value
CCCCCCCCCCCCCCCC(=O)OC[n+]1ccccc1.[Cl-],MIC,[1],1070 µg/mL
CCCCCCCCCCCC(=O)OC[N+]1=CN(C)CC1.[Cl-],LD50,[2],155 mg/kg
same,LD50,[3],75 mg/kg
same,LD50,[4],4110 mg/kg
CCCCCCCCCCCCCC(=O)OC[n+]1ccccc1.[Cl-],Time,[5],1 min
same,Time,[6],1 min
same,Time,[7],0.5 min
CCCCCCCCCCCCCCCC[n+]1ccccc1.[Cl-],Time,[8],0.5 min
same,Time,[9],0.5 min
same,Time,[10],0.5 min
same,Time,[11],0.5 min
same,Time,[12],0.5 min
same,Time,[13],0.5 min
same,Time,[14],0.5 min
same,Time,[15],0.5 min
same,Time,[16],0.5 min
same,Time,[17],0.5 min
same,LD50,[2],10 mg/kg
same,Time,[18],0.5 min
same,Time,[19],0.5 min
same,Time,[20],0.5 min
same,LD50,[4],108 mg/kg
same,Time,[21],0.5 min
same,Time,[22],0.5 min
CCCCCCCCCCCCCCCC(=O)OC[N+]1=CN(C)CC1.[Cl-],MIC,[23],> 42.4 µg/mL
same,MIC,[1],> 42.4 µg/mL
same,MIC,[24],> 42.4 µg/mL
same,MIC,[25],> 42.4 µg/mL
same,MIC,[26],1.3 µg/mL
